# What was measured:
# [1] = Solubility in water at PH 7.4 in the presence of Tris.HCl buffer; assay type: physicochemical
# In short: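 Aqueous solubility measured in Tris-HCl buffer, pH 7.4.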
# [2] = target: T1, Adenosine receptor A1 (Rattus norvegicus) (UniProt P25099); experiment: Antagonistic activity on N6-([3H]-phenylisopropyl)adenosine binding to rat brain membrane (Adenosine A1 receptor); assay type: tissue-based
# T1 sequence (whole entry): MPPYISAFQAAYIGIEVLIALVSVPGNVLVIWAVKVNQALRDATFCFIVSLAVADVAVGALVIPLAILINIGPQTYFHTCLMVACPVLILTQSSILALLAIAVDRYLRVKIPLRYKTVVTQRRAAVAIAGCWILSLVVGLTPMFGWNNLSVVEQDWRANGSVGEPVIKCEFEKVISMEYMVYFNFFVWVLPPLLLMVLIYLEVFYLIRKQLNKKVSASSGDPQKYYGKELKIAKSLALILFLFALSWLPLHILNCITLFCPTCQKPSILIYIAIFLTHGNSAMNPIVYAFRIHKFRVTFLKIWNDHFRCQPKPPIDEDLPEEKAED
# [3] = target: Adenosine A2 receptor (Homo sapiens, UniProt P29275+P29274); experiment: Inhibition of 5'-(N-ethylcarbamoyl)adenosine-elicited stimulation of adenylate cyclase in human platelet membranes; assay type: cell membranes
# [4] = target: T1, Adenosine receptor A1 (Rattus norvegicus); experiment: Antagonistic activity against N6-([3H]-phenylisopropyl)adenosine binding to rat brain membrane (Adenosine A1 receptor); assay type: tissue-based
# In short: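 Competition binding against 1 nM N6-([3H]phenylisopropyl)adenosine at A1 receptors in rat cerebral cortical membranes. A range of xanthine concentrations was tested in triplicate in at least two separate experiments. Values are means with 95% confidence limits.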
# [5] = target: Adenosine A2 receptor (Cavia porcellus); experiment: Inhibition of stimulation of adenylate cyclase in guinea pig brain slices at A2 receptor (2-chloroadenosine-elicited accumulations of cyclic AMP)
solubility [1],Kb [2],Kb [3],Kb [4],IC50 [5],Compound
18 µM,,,,,CCCn1c(=O)c2[nH]c(-c3ccccc3)nc2n(CCC)c1=O
31 µM,,,,,"CCCn1c(=O)c2[nH]c(C3CCCC3)nc2n(CCC)c1=O [1,3-DIPROPYL-8-CYCLOPENTYLXANTHINE [DPCPX]]"
,620 nM,6900 nM,,,CCCn1c(=O)c2nc(C3CCNCC3)[nH]c2n(CCC)c1=O
,3.5 nM,,,,CCCn1c(=O)c2nc(-c3ccc(O)cc3)[nH]c2n(CCC)c1=O
,600 nM,3600 nM,,,CCCn1c(=O)c2nc(-c3cnccn3)[nH]c2n(CCC)c1=O
,16 nM,4400 nM,,,CCCn1c(=O)c2nc(-c3ccc(OCC(=O)NCCc4ccc(O)cc4)cc3O)[nH]c2n(CCC)c1=O
14 µM,3.7 nM,,,,CCCn1c(=O)c2nc(-c3ccc(OC)cc3)[nH]c2n(CCC)c1=O
,38 nM,240 nM,,,CCCn1c(=O)c2nc(-c3ccc(C(=O)NCC(=O)OC)cc3)[nH]c2n(CCC)c1=O
,100 nM,2400 nM,,,CCCn1c(=O)c2nc(-c3ccc(OCC(=O)NCCc4c[nH]cn4)cc3O)[nH]c2n(CCC)c1=O
5600 µM,6.5 nM,1200 nM,,,CCCn1c(=O)c2nc(-c3ccc(OCC(N)=O)cc3O)[nH]c2n(CCC)c1=O
,8.4 nM,77 nM,,,CCCn1c(=O)c2nc(-c3ccc(OCC(=O)NCCN(C)C)cc3O)[nH]c2n(CCC)c1=O
5 µM,,,,,CCCn1c(=O)c2[nH]c(-c3ccc(C(N)=O)cc3)nc2n(CCC)c1=O
710 µM,2.4 nM,140 nM,,,CCCn1c(=O)c2nc(-c3ccc(OCC(=O)NCCN)cc3O)[nH]c2n(CCC)c1=O
11 µM,,,,,CCCn1c(=O)c2[nH]c(-c3ccc(O)cc3O)nc2n(CCC)c1=O
1600 µM,,,710 nM,,CCCn1c(=O)c2nc[nH]c2n(CCC)c1=O
74 µM,,190 nM,,,CCCn1c(=O)c2nc(C3CCCCC3)[nH]c2n(CCC)c1=O
,39 nM,2700 nM,,,CCCn1c(=O)c2nc(CC3CCCCC3)[nH]c2n(CCC)c1=O
,12 nM,54 nM,,72 nM,CCCn1c(=O)c2nc(-c3ccc(C(N)=O)cc3)[nH]c2n(CCC)c1=O
180 µM,200 nM,,,,CCCn1c(=O)c2nc(-c3ccc(C(=O)O)cc3)[nH]c2n(CCC)c1=O
,31 nM,3800 nM,,,CCCn1c(=O)c2nc(-c3ccc(OCC(=O)OCC)cc3O)[nH]c2n(CCC)c1=O
,2.5 nM,,,,CCCn1c(=O)c2nc(-c3ccc(O)cc3O)[nH]c2n(CCC)c1=O
,10 nM,,,,CCCn1c(=O)c2nc(-c3ccccc3)[nH]c2n(CCC)c1=O
,,1900 nM,16 nM,,CCCn1c(=O)c2nc(CC3CCCC3)[nH]c2n(CCC)c1=O
1100 µM,37 nM,2000 nM,,,CCCn1c(=O)c2nc(-c3ccc(OCC(=O)O)cc3O)[nH]c2n(CCC)c1=O
18 µM,4.6 nM,180 nM,,980 nM,CCCn1c(=O)c2[nH]c(-c3ccc(OC)cc3O)nc2n(CCC)c1=O
